Measured values of several laboratories.
Lines come from different studies, so protocols differ.
JAK3 JH1: Tyrosine-protein kinase JAK3, JH1 (JAK3, Homo sapiens, UniProt P52333)
JAK3: Tyrosine-protein kinase JAK3 (JAK3, Homo sapiens, UniProt P52333)

O=C(NC[C@@H]1[C@H]2CN(C(=O)OCc3cc(C(F)(F)F)cc(C(F)(F)F)c3)C[C@@H]12)c1ccc2[nH]nnc2c1  remaining binding (JAK3 JH1; cell-free assay; competition with immobilised ligand; 1 µM): 69%
c1cnn2ncc(-c3ccnc(N4CCC45COC5)n3)c2c1  remaining signal (JAK3 JH1; cell-free assay; 1 µM): 68%
O=C(CSc1nc2nccnc2c(=O)n1CCc1ccccc1)Nc1nccs1  inhibition (JAK3; enzyme activity; inhibitor; 10 µM): -2%
O=C1Nc2ccc(Cl)cc2C1=Cc1cc(Cl)c(O)c(Cl)c1  remaining signal (JAK3; cell-free assay; 0.5 µM): 100%
CCC(=N\O)/C(C)=C/c1ccc(F)cc1  remaining binding (JAK3 JH1; cell-free assay; competition with immobilised ligand; 1 µM): 80%
COc1cc2nccc(Oc3ccc(NC(=O)c4c5n(n(-c6ccc(F)cc6)c4=O)CCCC5)cc3)c2cc1OC  inhibition (JAK3; enzyme activity; inhibitor; 0.1 µM): -18%
COc1cc2ncnc(Nc3ccc(Oc4ccccc4)cc3C)c2cc1OC  inhibition (JAK3; enzyme activity; inhibitor; 1 µM): -6%
COc1cccc(CNC(=O)c2nc3scc(COCc4ccc(C(=O)O)cc4)c3c(=O)[nH]2)c1  remaining binding (JAK3 JH1; cell-free assay; competition with immobilised ligand; 1 µM): 78.4%
Cc1ccc(C(=O)NCc2ccsc2)cc1C#Cc1cn(C(C)C)c2ncnc(N)c12  activity vs control (JAK3; enzyme activity; inhibitor; 1 µM): 74%
N#CCCc1ccc2c(c1)-c1[nH]c3ccc([N+](=O)[O-])cc3c1CC(=O)N2  remaining signal (JAK3; cell-free assay; 0.5 µM): 101%
C[C@@H]1CCN(c2nccc(-c3cnn4ncccc34)n2)C1  remaining signal (JAK3 JH1; cell-free assay; 1 µM): 80%
O=C(Nc1cnn(-c2csc(C(=O)NC3COC3)c2)c1)Nc1ccccc1Cl  remaining activity (JAK3; enzyme activity; inhibitor; 5 µM): 102%
COc1cc(/C=C/C(=O)CC(=O)/C=C/c2ccc(O)c(OC)c2)ccc1O  activity vs control (JAK3; enzyme activity; inhibitor; 1 µM): 104%
CCc1ccccc1C(=O)Nc1n[nH]c2c(C)c(F)c(C3C(C#N)=C(C)N(C)C(C)=C3C#N)cc12  remaining binding (JAK3 JH1; cell-free assay; competition with immobilised ligand; 1 µM): 79%
CC/C(=N\NC(=O)NCc1cccc(O)c1)c1ccc(O)c(C)c1O  inhibition (JAK3; enzyme activity; inhibitor; 0.1 µM): 3%
Cc1cnc(NC2CCOCC2)nc1-n1cnc(C(=O)NC(CN)c2cc(F)cc(Cl)c2)c1 (centres unmarked)  remaining activity (JAK3; enzyme activity; inhibitor; radiometric; 1 µM): 118%
Nc1ncnc2occ(-c3ccc(NC(=O)Nc4cc(C(F)(F)F)ccc4F)cc3)c12  remaining signal (JAK3 JH1; cell-free assay; inhibitor; 20 µM): 4.3%
CCN(CC)CCNC(=O)c1c(C)[nH]c(/C=C2\C(=O)Nc3ccc(F)cc32)c1C  inhibition (JAK3; enzyme activity; inhibitor; 0.3 µM): 7%
O=C(NCCCC1CCCCC1)c1ccc(CNC(=O)c2cnn(-c3ccccc3)c2C(F)(F)F)cc1  remaining binding (JAK3 JH1; cell-free assay; competition with immobilised ligand; 0.1 µM): 100%
CCN(CC)c1ccc(C2=NNC(=O)CC2C)cc1[N+](=O)[O-] (centres unmarked)  remaining activity (JAK3; enzyme activity; inhibitor; 10 µM): 134%
CC(C)(C)c1nc(-c2cccc(NS(=O)(=O)c3c(F)cccc3F)c2F)c(-c2ccnc(N)n2)s1  remaining activity (JAK3; enzyme activity; inhibitor; radiometric; 1 µM): 115%
Cc1ccc(C(=O)Nc2ccc(CN3CCN(C)CC3)c(C(F)(F)F)c2)cc1C#Cc1cnc2cccnn12  remaining activity (JAK3; enzyme activity; inhibitor; 23.5 nM): 14%
CCCOc1ccc(OC)c(F)c1C(=O)c1ccc(C(=O)N[C@@H]2CNC[C@H]2NC(=O)c2ccc3[nH]ncc3c2)cc1  remaining activity (JAK3; enzyme activity; inhibitor; 10 µM): 19%
O=C(Nc1cnc(Oc2ccc(F)cc2)nc1)N1CCc2ncccc2[C@@H]1c1ccc(F)cc1  remaining binding (JAK3 JH1; cell-free assay; competition with immobilised ligand; 1 µM): 91%
C=CC(=O)Nc1cc(Nc2nccc(Nc3cc(Cl)c(F)cc3C(C)(C)O)n2)c(OC)cc1N1CC[C@@H](N(C)C)C1  inhibition (JAK3; enzyme activity; inhibitor; 1 µM): 24%
O=C(O)[C@@H]1[C@@H](Cn2nnc3ccccc3c2=O)CC[C@H]1C(=O)c1ccc(OCCC2CCOCC2)cc1  remaining binding (JAK3 JH1; cell-free assay; competition with immobilised ligand; 1 µM): 95%
Cc1ccc(Nc2nccc(N(C)c3ccc4c(C)n(C)nc4c3)n2)cc1S(N)(=O)=O  inhibition (JAK3; enzyme activity; inhibitor; 10 µM): 77%
CCOC(=O)c1cc2cc(-c3cc(C(=O)NCc4ccc(C(=O)O)cc4)nn3C)ccc2[nH]1  remaining binding (JAK3 JH1; cell-free assay; competition with immobilised ligand; 0.1 µM): 82%
CNC(=O)c1cc(Oc2ccc(NC(=O)Nc3ccc(Cl)c(C(F)(F)F)c3)cc2)ccn1  remaining signal (JAK3; cell-free assay; 0.5 µM): 99.4%
